The test system of experiment [1] is Human immunodeficiency virus 1. In words: Antiviral activity against enfuvirtide-resistant Human immunodeficiency virus 1 NL4-3 harboring gp41 D36G/N43D/S138A mutation by MAGI assay using human HeLa Cd4/LTR-beta-galactosidase cells relative to HIV1 NL4-3 gp41 D36G mutant. The class given is functional.
In experiment [2] the test system is Human immunodeficiency virus 1. In words: Antiviral activity against enfuvirtide-resistant Human immunodeficiency virus 1 NL4-3 harboring gp41 D36G/V38A mutation by MAGI assay using human HeLa Cd4/LTR-beta-galactosidase cells relative to HIV1 NL4-3 gp41 D36G mutant. The class given is functional.
In experiment [3] the test system is Human immunodeficiency virus 1. In words: Antiviral activity against enfuvirtide-resistant Human immunodeficiency virus 1 NL4-3 harboring gp41 D36G/I37K/N126K/L204I mutation and 5-amino-acid deletion in the V4 region of gp120 protein by MAGI assay using human HeLa Cd4/LTR-beta-galactosidase cells relative to HIV1 NL4-3 gp41 D36G mutant by MAGI assay. The class given is functional.

The subject of experiment [4] is Human immunodeficiency virus 1. Put plainly: Antiviral activity against enfuvirtide-resistant Human immunodeficiency virus 1 NL4-3 harboring gp41 D36G/N126K mutation by MAGI assay using human HeLa Cd4/LTR-beta-galactosidase cells relative to HIV1 NL4-3 gp41 D36G mutant. It counts as functional.
The test system of experiment [5] is Human immunodeficiency virus 1. Put plainly: Antiviral activity against enfuvirtide-resistant Human immunodeficiency virus 1 NL4-3 by MAGI assay using human HeLa Cd4/LTR-beta-galactosidase cells. The class given is functional, organism-based. The note with it: Human immunodeficiency virus 1, NL4-3, HeLa.
Experiment [6] relates to Human immunodeficiency virus 1. In words: Antiviral activity against enfuvirtide-resistant Human immunodeficiency virus 1 NL4-3 by MAGI assay using human HeLa Cd4/LTR-beta-galactosidase cells relative to HIV1 NL4-3 gp41 D36G mutant. The class given is functional.
Experiment [7] deals with Human immunodeficiency virus 1. In words: Antiviral activity against enfuvirtide-resistant Human immunodeficiency virus 1 NL4-3 harboring gp41 D36G/I37K/N126K/L204I mutation and 5-amino-acid deletion in the V4 region of gp120 protein by MAGI assay using human HeLa Cd4/LTR-beta-galactosidase cells by MAGI assay. The class given is functional, organism-based.
The test system of experiment [8] is Human immunodeficiency virus 1. Put plainly: Antiviral activity against enfuvirtide-resistant Human immunodeficiency virus 1 NL4-3 harboring gp41 D36G/N43D mutation by MAGI assay using human HeLa Cd4/LTR-beta-galactosidase cells relative to HIV1 NL4-3 gp41 D36G mutant. The class given is functional.
In experiment [9] the test system is Human immunodeficiency virus 1. In words: Antiviral activity against enfuvirtide-resistant Human immunodeficiency virus 1 NL4-3 harboring gp41 D36G/N126K mutation by MAGI assay using human HeLa Cd4/LTR-beta-galactosidase cells. The class given is functional, organism-based.
The test system of experiment [10] is Human immunodeficiency virus 1. Put plainly: Antiviral activity against enfuvirtide-resistant Human immunodeficiency virus 1 NL4-3 harboring gp41 D36G/N43D/S138A mutation by MAGI assay using human HeLa Cd4/LTR-beta-galactosidase cells. The class given is functional, organism-based.
Experiment [11] has as its system Human immunodeficiency virus 1. In words: Antiviral activity against enfuvirtide-resistant Human immunodeficiency virus 1 NL4-3 harboring gp41 D36G/N43D mutation by MAGI assay using human HeLa Cd4/LTR-beta-galactosidase cells. The class given is functional, organism-based.
Experiment [12] relates to Human immunodeficiency virus 1. In words: Antiviral activity against enfuvirtide-resistant Human immunodeficiency virus 1 NL4-3 harboring gp41 D36G mutation by MAGI assay using human HeLa Cd4/LTR-beta-galactosidase cells. It counts as functional, organism-based.
In experiment [13] the test system is Human immunodeficiency virus 1. Put plainly: Antiviral activity against enfuvirtide-resistant Human immunodeficiency virus 1 NL4-3 harboring gp41 D36G/V38A mutation by MAGI assay using human HeLa Cd4/LTR-beta-galactosidase cells. The class given is functional, organism-based.
The subject of experiment [14] is Human immunodeficiency virus 1. In words: Antiviral activity against enfuvirtide-resistant Human immunodeficiency virus 1 NL4-3 by MAGI assay using human HeLa Cd4/LTR-beta-galactosidase cells in presence of 5 to 50% fetal calf serum. It counts as functional, organism-based. The method in brief:
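MAGI assay against HIV-1 NL4-3 run with FCS at 5, 10, 20 or 50% in the medium. HeLa CD4/LTR-β-galactosidase cells were inoculated at 60 MAGI U/well, cultured 48 h with drug, and X-gal-stained blue cells counted. Each EC50 was determined three times independently, with Student's t test.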

For experiment [15], the system named is Human immunodeficiency virus 1. Put plainly: Antiviral activity against enfuvirtide-resistant Human immunodeficiency virus 1 NL4-3 by MAGI assay using human HeLa Cd4/LTR-beta-galactosidase cells in presence fresh human serum after 2 hrs. It counts as functional, organism-based.
Experiment [16] deals with Human immunodeficiency virus 1. Put plainly: Antiviral activity against Human immunodeficiency virus 1 NL4-3 assessed as decrease in EC50 by MAGI assay relative to ddC. It counts as functional, organism-based. The method in brief:
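HeLa CD4/LTR-β-galactosidase (MAGI) cells were seeded at 10^4/well and infected next day with HIV-1 NL4-3 (60 MAGI U/well). They were cultured 48 h with serial drug dilutions in medium containing 5, 10, 20 or 50% FCS, with ddC as the reverse transcriptase inhibitor reference. X-gal-stained blue cells were counted. EC50 is the concentration giving 50% inhibition, determined three times independently.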

pEC50: −log10 of the molar value. Calls of active or inactive are those of the source. No cut-off for these calls is given here. Non-standard residues stand in square brackets, D forms with d. Nle = CCCC[C@H](N)C(=O)O Bounds are passed on as bounds.

Results on five compounds are retold here after ChEMBL document CHEMBL1649128, “SC29EK, a peptide fusion inhibitor with enhanced alpha-helicity, inhibits replication of human immunodeficiency virus type 1 mutants resistant to enfuvirtide” (Antimicrob Agents Chemother, 2009).

Consider `CC[C@H](C)[C@H](NC(=O)[C@H](CC(C)C)NC(=O)[C@H](CO)NC(=O)[C@H](Cc1cnc[nH]1)NC(=O)[C@@H](NC(=O)[C@H](CC(C)C)NC(=O)[C@H](CO)NC(=O)[C@@H](NC(=O)[C@H](Cc1ccc(O)cc1)NC(=O)[C@H](CC(N)=O)NC(=O)[C@H](CC(N)=O)NC(=O)[C@@H](NC(=O)[C@H](CCC(=O)O)NC(=O)[C@H](CCCNC(=N)N)NC(=O)[C@H](CC(=O)O)NC(=O)[C@H](Cc1c[nH]c2ccccc12)NC(=O)[C@H](CCC(=O)O)NC(=O)[C@@H](CCS)NC(=O)[C@@H](N)Cc1c[nH]c2ccccc12)[C@@H](C)CC)[C@@H](C)O)[C@@H](C)CC)C(=O)N[C@@H](CCC(=O)O)C(=O)N[C@@H](CCC(=O)O)C(=O)N[C@@H](CO)C(=O)N[C@@H](CCC(N)=O)C(=O)N[C@@H](CC(N)=O)C(=O)N[C@@H](CCC(N)=O)C(=O)N[C@@H](CCC(N)=O)C(=O)N[C@@H](CCC(=O)O)C(=O)N[C@@H](CCCCN)C(=O)N[C@@H](CC(N)=O)C(=O)N[C@@H](CCC(N)=O)C(=O)N[C@@H](CCC(=O)O)C(=O)N[C@@H](CC(C)C)C(=O)N[C@@H](CC(C)C)C(=O)O`, for which the “Ratio EC50” value in [1] was above 19; in [2], 9.7; in [3], above 19; in experiment [4], 3.7; in [6] it was 4.7; in experiment [8], above 19. For the same compound, the pEC50 in [5] was 6.61; in experiment [7] it was below 6.00; in [9] it was 6.72; in experiment [10], below 6.00; in experiment [11], below 6.00; in experiment [12] it was 7.28. This compound also gave a negative-log EC50 (pEC50) in experiment [13] of 6.30.
Turning to H-WEEWDKKIEEYTKKIEELIKKSEEQQKKN-OH, the inhibition result in experiment [14] and in experiment [15] was “Active” in each case. For the same compound, the “Ratio EC50” value was 1.8 in experiment [1]; 1.6 in experiment [2]; 26 in experiment [3]; 1.4 in experiment [4]; 1.3 in experiment [6]; 2.2 in experiment [8]. Further, the pEC50 is 8.62 in experiment [5]; 7.30 in experiment [7]; 8.57 in experiment [9]; 8.47 in experiment [10]; 8.39 in [11]; 8.72 in experiment [12]. In experiment [13], this compound had a pEC50 of 8.52.
Regarding enfuvirtide, the inhibition result in experiment [14] and in [16] was “inactive” each time. Further, the “Ratio EC50” value in [1] turned out to be 35; in experiment [2] it was 9.6; in [3], 163; in [4], 1.4; in [6], 6.3; in [8], 20. Moreover, the pEC50 is 7.82 in experiment [5]; 6.41 in experiment [7]; 8.47 in experiment [9]; 7.08 in [10]; 7.31 in experiment [11]; 8.62 in [12]. In addition, the pEC50 in [13] is 7.64. Moreover, in experiment [15], the inhibition result was “Active”.
As for “H-W[Nle]EWDRKIEEYTKKIEELIKKSQEQQEKNEKELKREREREG-OH”, the inhibition result in experiment [14] was “Active”. The “Ratio EC50” value turned out to be 0.6 in experiment [1]; 0.9 in [2]; 1.3 in experiment [3]; 5 in experiment [4]; 0.7 in [6]; 0.7 in experiment [8]. The pEC50 was 8.80 in experiment [5]; 8.52 in experiment [7]; 7.92 in experiment [9]; 8.82 in experiment [10]; 8.80 in experiment [11]; 8.62 in experiment [12]. Moreover, in [13], the pEC50 is 8.66.
In the case of H-WEEWDKKIEEYTKKIEELIKKS-OH, the “Ratio EC50” value is above 1.5 in experiment [1]; 0.4 in [2]; 0.4 in experiment [3]; above 1.5 in [4]; 0.3 in [6]; 0.2 in experiment [8]. In addition, the negative-log EC50 (pEC50) was 6.66 in [5]; 6.60 in experiment [7]; below 6.00 in experiment [9]; below 6.00 in experiment [10]; 6.94 in experiment [11]; 6.16 in experiment [12]. This compound also had a pEC50 in experiment [13] of 6.54.

As a reminder, the pEC50 is the EC50 on a negative log10 scale, so that one unit is a factor of ten.
